≈ marks a conversion by molar mass, not a printed value. Non-standard residues stand in square brackets, D forms with d. Residues, ends and D or L forms follow the SMILES beside them. *: point of attachment. Fumaryl(OMe) = COC(=O)/C=C/C(=O)*; Dap = NC[C@H](N)C(=O)O

In assay [1] the test system is Candida albicans. The assay can be described thus: In vitro antifungal activity against Candida albicans ATCC 26278. It counts as functional. Put shortly: (§1)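 MIC by serial dilution in liquid YNB medium containing sodium glutamate, inoculated at 10^4 cells/mL; growth read turbidimetrically at 660 nm after 24 h at 30 °C. Strains were 16 fresh clinical isolates collected at the Medical Academy of Gdansk plus standard strain ATCC 26278.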

Assay [2] deals with Candida albicans. Put plainly: Tested for its intracellular cleavage rate in Candida albicans ATCC 26278. The class given is functional. Put shortly:
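Cell-free extract came from cells grown overnight on Sabouraud medium at 30 °C with vigorous shaking. Cells were washed and extracted in 0.05 M phosphate buffer, pH 6.5; protein was measured by Lowry (Layne modification). Peptides at 200 μM in 0.005 M phosphate buffer were incubated with extract at 30 °C for 30 min. Samples were taken every 10 min and released amino acid was measured by Cd-ninhydrin.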

Assay [3] deals with Candida epidermidis. The assay can be described thus: In vitro antifungal activity against Candida epidermidis OBS 6023.
Assay [4] concerns Candida albicans. Put plainly: In vitro antifungal activity against 16 clinical strains of Candida albicans. It counts as functional. Put shortly: as §1
Assay [5] relates to Saccharomyces cerevisiae. The assay can be described thus: In vitro antifungal activity against Saccharomyces cerevisiae ATCC 9763. It counts as functional.
Assay [6] concerns Candida albicans. Put plainly: Tested for its rate of transport in Candida albicans ATCC 26278. The class given is functional.
Assay [7] concerns Saccharomyces cerevisiae. Put plainly: Tested in vitro for antifungal activity against Saccharomyces cerevisiae ATCC 9763. The class given is functional.
For assay [8], the system named is Saccharomyces cerevisiae. The assay can be described thus: In vitro for antifungal activity against Saccharomyces cerevisiae ATCC 9763. It counts as functional.
For assay [9], the system named is Candida epidermidis. Put plainly: In vitro antifungal activity against Candida epidermidis OBS 6023. This is another data set of the same source.

For orientation: MIC means the lowest concentration found to suppress growth. For the molecule `COC(=O)/C=C/C(=O)NC[C@H](NC(=O)[C@@H](N)CCSC)C(=O)N[C@@H](CCSC)C(=O)O`, the minimum inhibitory concentration (MIC) in the assay on Candida albicans [1] worked out at 0.3 µg/mL (≈ 0.627 µM); in the assay with Candida epidermidis [3], 110 µg/mL (≈ 230 µM); against Candida albicans [4] it was 0.15 µg/mL (≈ 0.313 µM); with Saccharomyces cerevisiae [5], 50 µg/mL (≈ 104 µM). In the assay on Candida albicans [2], this molecule returned a Cleavage rate of 4.8 nM/min/mg.
With `COC(=O)/C=C/C(=O)NC[C@H](NC(=O)[C@H](N)CCSC)C(=O)N[C@H](CCSC)C(=O)O`, the Transport rate with Candida albicans [6] turned out to be 2 nM/min/mg.
Regarding `COC(=O)/C=C/C(=O)NC[C@H](NC(=O)[C@H](CCSC)NC(=O)[C@@H](N)CCSC)C(=O)O`, the MIC is 0.25 µg/mL (≈ 0.522 µM) with Candida albicans [1], 125 µg/mL (≈ 261 µM) in the assay on Candida epidermidis [3], 0.1 µg/mL (≈ 0.209 µM) in the assay with Candida albicans [4] and 37.5 µg/mL (≈ 78.4 µM) in the assay on Saccharomyces cerevisiae [7]. The same molecule registered a Cleavage rate in the assay on Candida albicans [2] of 4.9 nM/min/mg.
Regarding `CCC[C@H](NC(=O)[C@@H](N)CCCCN)C(=O)N[C@@H](CNC(=O)/C=C/C(=O)OC)C(=O)O`, the minimum inhibitory concentration (MIC) against Candida albicans [1] was found to be 0.025 µg/mL (≈ 0.0564 µM); against Candida epidermidis [3] it was 125 µg/mL (≈ 282 µM); against Candida albicans [4], 0.01 µg/mL (≈ 0.0225 µM). This molecule yielded a Cleavage rate with Candida albicans [2] of 51 nM/min/mg.
In the case of `CCC[C@H](NC(=O)[C@H](CNC(=O)/C=C/C(=O)OC)NC(=O)[C@@H](N)CCC)C(=O)O`, the MIC with Candida albicans [1] amounted to 0.05 µg/mL (≈ 0.121 µM); against Candida epidermidis [3] it was 125 µg/mL (≈ 302 µM); against Candida albicans [4] it was 0.01 µg/mL (≈ 0.0241 µM); against Saccharomyces cerevisiae [8], 50 µg/mL (≈ 121 µM). In addition, in the assay on Candida albicans [2], the Cleavage rate is 8.9 nM/min/mg. Besides, in the assay with Candida albicans [6], the Transport rate was determined as 2.9 nM/min/mg.
For `COC(=O)/C=C/C(=O)NC[C@H](N)C(=O)N[C@@H](CCSC)C(=O)N[C@@H](C)C(=O)O`, the MIC in the assay with Candida albicans [1] is 0.25 µg/mL (≈ 0.597 µM); in the assay with Candida epidermidis [3] it was 50 µg/mL (≈ 119 µM); against Candida albicans [4], 0.1 µg/mL (≈ 0.239 µM); against Saccharomyces cerevisiae [5], 15 µg/mL (≈ 35.8 µM). This molecule came in with a Cleavage rate in the assay on Candida albicans [2] of 4.9 nM/min/mg.
In the assay with Candida albicans [6], `COC(=O)/C=C/C(=O)NC[C@H](NC(=O)[C@@H](CCSC)NC(=O)[C@@H](CCSC)NC(=O)[C@@H](N)CNC(=O)/C=C/C(=O)OC)C(=O)O` registered a Transport rate of 1.2 nM/min/mg.
Turning to `COC(=O)/C=C/C(=O)NC[C@H](NC(=O)[C@H](CCSC)NC(=O)[C@H](CCSC)NC(=O)[C@@H](N)CNC(=O)/C=C/C(=O)OC)C(=O)O`, the minimum inhibitory concentration (MIC) against Candida albicans [1] turned out to be 0.25 µg/mL (≈ 0.369 µM); in the assay with Candida epidermidis [3] it was 75 µg/mL (≈ 111 µM); with Candida albicans [4], 0.25 µg/mL (≈ 0.369 µM); in the assay on Saccharomyces cerevisiae [5] it was 75 µg/mL (≈ 111 µM). Moreover, the Cleavage rate with Candida albicans [2] came out at 5.8 nM/min/mg.
`CCC[C@H](NC(=O)[C@@H](N)CCSC)C(=O)N[C@@H](CNC(=O)/C=C/C(=O)OC)C(=O)O`: the minimal inhibitory concentration (MIC) turned out to be 0.125 µg/mL (≈ 0.28 µM) with Candida albicans [1], 130 µg/mL (≈ 291 µM) with Candida epidermidis [3], 0.05 µg/mL (≈ 0.112 µM) against Candida albicans [4] and 7.5 µg/mL (≈ 16.8 µM) in the assay on Saccharomyces cerevisiae [5]. For the same molecule, in the assay with Candida albicans [2], the Cleavage rate came to 17.3 nM/min/mg.
In the same order, the values of `COC(=O)/C=C/C(=O)NC[C@H](NC(=O)[C@H](C)NC(=O)[C@@H](N)CCSC)C(=O)O` are 0.75 µg/mL (≈ 1.79 µM), 125 µg/mL (≈ 299 µM), 0.25 µg/mL (≈ 0.597 µM), 7.5 µg/mL (≈ 17.9 µM) and 15.2 nM/min/mg.
Turning to `COC(=O)/C=C/C(=O)NC[C@H](NC(=O)[C@H](C)N)C(=O)N[C@@H](C)C(=O)O`, the minimal inhibitory concentration (MIC) in the assay on Candida albicans [1] came out at 0.75 µg/mL (≈ 2.09 µM); in the assay on Candida epidermidis [3], 80 µg/mL (≈ 223 µM); in the assay on Candida albicans [4] it was 0.25 µg/mL (≈ 0.698 µM); in the assay on Saccharomyces cerevisiae [5] it was 37.5 µg/mL (≈ 105 µM). In the assay with Candida albicans [2], this molecule returned a Cleavage rate of 5.4 nM/min/mg. This molecule also gave a Transport rate with Candida albicans [6] of 0.9 nM/min/mg.
For `COC(=O)/C=C/C(=O)NC[C@H](NC(=O)[C@H](CNC(=O)/C=C/C(=O)OC)NC(=O)[C@@H](N)CCSC)C(=O)O`, the minimum inhibitory concentration (MIC) was 0.75 µg/mL (≈ 1.37 µM) in the assay with Candida albicans [1], 125 µg/mL (≈ 229 µM) against Candida epidermidis [3], 0.25 µg/mL (≈ 0.458 µM) against Candida albicans [4] and 150 µg/mL (≈ 275 µM) against Saccharomyces cerevisiae [5]. In the assay with Candida albicans [2], this molecule gave a Cleavage rate of 10 nM/min/mg.
With `COC(=O)/C=C/C(=O)NCC(N)C(=O)N[C@@H](CCSC)C(=O)N[C@@H](CNC(=O)/C=C/C(=O)OC)C(=O)O` (some centres undefined), the MIC was determined as 0.75 µg/mL (≈ 1.37 µM) with Candida albicans [1], 75 µg/mL (≈ 137 µM) against Candida epidermidis [3], 0.25 µg/mL (≈ 0.458 µM) in the assay with Candida albicans [4] and 150 µg/mL (≈ 275 µM) in the assay on Saccharomyces cerevisiae [5]. This molecule gave a Cleavage rate in the assay with Candida albicans [2] of 3 nM/min/mg. In the assay on Candida albicans [6], the Transport rate was 1.4 nM/min/mg.
For the molecule `COC(=O)/C=C/C(=O)NC[C@H](NC(=O)[C@H](CCSC)NC(=O)[C@H](CCSC)NC(=O)[C@H](CCSC)NC(=O)[C@@H](N)CCSC)C(=O)O` (H-MMMM[Dap](Fumaryl(OMe))-OH), the minimal inhibitory concentration (MIC) in the assay on Candida albicans [1] came to 0.5 µg/mL (≈ 0.675 µM); against Candida epidermidis [9], 75 µg/mL (≈ 101 µM); with Candida albicans [4], 0.25 µg/mL (≈ 0.337 µM); against Saccharomyces cerevisiae [5], 37.5 µg/mL (≈ 50.6 µM). The molecule further registered a Cleavage rate in the assay on Candida albicans [2] of 18.6 nM/min/mg.
With `COC(=O)/C=C/C(=O)NC[C@H](NC(=O)[C@H](CCSC)NC(=O)[C@H](CCSC)NC(=O)[C@@H](N)CCSC)C(=O)O` (H-MMM[Dap](Fumaryl(OMe))-OH), the MIC came to 0.75 µg/mL (≈ 1.23 µM) in the assay with Candida albicans [1], 75 µg/mL (≈ 123 µM) with Candida epidermidis [3], 0.25 µg/mL (≈ 0.41 µM) against Candida albicans [4] and 100 µg/mL (≈ 164 µM) against Saccharomyces cerevisiae [5]. In the assay with Candida albicans [2], this molecule returned a Cleavage rate of 23.7 nM/min/mg.

These data come from ChEMBL document CHEMBL1124925, “Anticandidal properties of N3-(4-methoxyfumaroyl)-L-2,3-diaminopropanoic acid oligopeptides” (1990).
